Assay results taken from ChEMBL document CHEMBL1156857, “N-Acetamideindolecarboxylic acid allosteric 'finger-loop' inhibitors of the hepatitis C virus NS5B polymerase: discovery and initial optimization studies” (Bioorg Med Chem Lett, 2010).
≈ marks a conversion by molar mass, not a printed value.

What was measured:
[1] = Inhibition of histidine-tagged HCV NS5Bdelta21 by scintillation proximity assay; parameters: species or system Hepacivirus hominis
Summary of the method: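 Soluble truncated NS5B at 12 nM. Reaction contains 0.01% w/v BSA, with no dodecyl-β-D-maltoside or IGEPAL. Other conditions follow an earlier method. IC50 is the mean of duplicate experiments on two separate weighings.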

Hepatitis C virus = assay: Antiviral activity against Hepatitis C virus subtype 1b infected in human Huh7 cells assessed as inhibition of viral RNA replication; type: functional, organism-based, Hepacivirus hominis, genotype 1b, Huh-7; details: Hepatitis C virus, genotype 1b, Huh-7; read-out: EC50
Summary of the method: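 Stable subgenomic HCV genotype 1b replicon in Huh-7 cells carrying a modified luciferase reporter. EC50 from duplicate or more determinations. Some inhibitors were also run in a 72 h replicon format, with HCV RNA normalized to total cellular RNA. Cytotoxicity checked as TC50.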

[2] = Inhibition of calf thymus DNA-directed RNA polymerase 2; parameters: species or system Bos taurus
[3] = Lipophilicity, log D at pH 7.4; type: physicochemical; details: buffer
[4] = Equilibrium solubility at pH 7.2 with amorphous solid after 24 hrs by shake flask method; type: physicochemical; details: buffer
[5] = (§1) Permeability from apical to basolateral side of the human Caco-2 cells at pH 7.4; type: ADME, cell-based; details: Caco-2, pH 7.4, read-out: permeability
Summary of the method: (§2)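 Caco-2 permeability measured in the apical-to-basal direction at pH 7.4.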

Cytochrome P450 3A4 = Cytochrome P450 3A4 (Homo sapiens, UniProt P08684); assay: Inhibition of CYP3A4; type: ADME
Summary of the method: (§3)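 IC50s measured against CYP 1A2, 2C9, 2C19, 2D6 and 3A4 isozymes. The value reported is the lowest IC50, taken against the most sensitive isozyme.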

[6] = Half life in human liver microsomes at 2 uM; type: ADME, Microsome
Summary of the method: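 Human liver microsomes incubated with test compound at 2 µM. Stability reported as T1/2 in min.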

Cytochrome P450 2C9 = Cytochrome P450 2C9 (Homo sapiens, UniProt P11712); assay: Inhibition of CYP2C9; type: ADME; summary of the method: as §3
[7] = Half life in rat liver microsomes at 2 uM; type: ADME, Microsome
Cytochrome P450 2C19 = Cytochrome P450 2C19 (Homo sapiens, UniProt P33261); assay: Inhibition of CYP2C19; type: ADME; summary of the method: as §3
Caco-2 = assay: as §1; type: ADME, cell-based; details: caco-2, pH 7.4, BLD = below limit of detection; summary of the method: as §2

Sequence of Cytochrome P450 3A4 (P08684 whole entry): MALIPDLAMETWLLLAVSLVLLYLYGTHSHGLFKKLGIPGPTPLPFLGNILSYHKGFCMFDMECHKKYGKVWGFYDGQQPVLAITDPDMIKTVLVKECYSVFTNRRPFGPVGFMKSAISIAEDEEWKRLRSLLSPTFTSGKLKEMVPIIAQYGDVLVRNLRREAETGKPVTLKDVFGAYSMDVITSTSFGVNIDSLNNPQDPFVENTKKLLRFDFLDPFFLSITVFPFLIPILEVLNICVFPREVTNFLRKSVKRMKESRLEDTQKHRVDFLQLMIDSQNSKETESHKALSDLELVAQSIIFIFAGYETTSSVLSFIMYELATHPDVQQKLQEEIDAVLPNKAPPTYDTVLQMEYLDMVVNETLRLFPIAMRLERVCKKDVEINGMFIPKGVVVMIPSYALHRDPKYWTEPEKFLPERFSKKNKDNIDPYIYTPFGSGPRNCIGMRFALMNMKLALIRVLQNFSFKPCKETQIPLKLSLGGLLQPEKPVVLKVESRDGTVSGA
Sequence of Cytochrome P450 2C19 (P33261 whole entry): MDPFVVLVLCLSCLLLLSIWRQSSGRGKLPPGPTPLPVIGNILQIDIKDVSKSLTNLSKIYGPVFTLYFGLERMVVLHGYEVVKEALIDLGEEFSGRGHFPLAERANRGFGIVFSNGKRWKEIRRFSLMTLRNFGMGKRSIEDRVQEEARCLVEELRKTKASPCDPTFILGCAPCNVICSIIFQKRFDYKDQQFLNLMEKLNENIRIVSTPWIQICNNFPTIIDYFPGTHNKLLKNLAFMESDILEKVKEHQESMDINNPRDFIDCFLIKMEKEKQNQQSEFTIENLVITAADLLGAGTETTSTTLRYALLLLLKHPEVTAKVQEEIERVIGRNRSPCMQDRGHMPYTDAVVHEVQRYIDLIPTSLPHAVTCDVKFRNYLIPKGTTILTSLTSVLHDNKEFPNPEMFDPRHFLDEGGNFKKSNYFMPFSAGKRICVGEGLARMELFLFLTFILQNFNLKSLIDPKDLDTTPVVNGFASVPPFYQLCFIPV
Sequence of Cytochrome P450 2C9 (P11712 whole entry): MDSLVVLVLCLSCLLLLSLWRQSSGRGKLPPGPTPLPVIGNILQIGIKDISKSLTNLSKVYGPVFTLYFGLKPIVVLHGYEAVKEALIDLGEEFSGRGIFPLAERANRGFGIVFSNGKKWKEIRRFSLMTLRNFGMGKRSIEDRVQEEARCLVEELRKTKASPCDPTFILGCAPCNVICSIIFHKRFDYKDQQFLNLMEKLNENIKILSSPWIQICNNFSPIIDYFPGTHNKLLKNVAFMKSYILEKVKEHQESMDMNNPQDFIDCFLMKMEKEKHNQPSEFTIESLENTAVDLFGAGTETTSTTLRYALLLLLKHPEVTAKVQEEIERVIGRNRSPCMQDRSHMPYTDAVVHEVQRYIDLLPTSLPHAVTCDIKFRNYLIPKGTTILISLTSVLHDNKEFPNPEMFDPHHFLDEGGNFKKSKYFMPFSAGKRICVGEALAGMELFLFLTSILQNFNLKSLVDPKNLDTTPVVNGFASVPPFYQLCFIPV

Row | Compound | IC50 [1] | EC50 (Hepatitis C virus) | IC50 [2] | other results
1 | O=C(O)c1ccc2c(C3CCCCC3)c(-c3ccoc3)n(CC(=O)N3CCCCC3)c2c1 | 40 nM | 820 nM | > 250000 nM | –
2 | CN(CCc1ccncc1)C(=O)Cn1c(-c2ccoc2)c(C2CCCCC2)c2ccc(C(=O)O)cc21 | 30 nM | 630 nM | > 250000 nM | –
3 | O=C(O)c1ccc2c(C3CCCCC3)c(-c3ccoc3)n(CC(=O)N3CCC(O)CC3)c2c1 | 20 nM | 2000 nM | > 250000 nM | –
4 | CN(C)C(=O)Cn1c(-c2ccccn2)c(C2CCCCC2)c2ccc(C(=O)O)cc21 | 240 nM | 3400 nM | > 250000 nM | –
5 | O=C(O)c1ccc2c(C3CCCCC3)c(-c3ccoc3)n(CC(=O)N3CCC(C(=O)O)CC3)c2c1 | 30 nM | > 94000 nM | > 250000 nM | –
6 | CN(C)CCN(C)C(=O)Cn1c(-c2ccoc2)c(C2CCCCC2)c2ccc(C(=O)O)cc21 | 20 nM | 440 nM | > 250000 nM | –
7 | O=C(O)c1ccc2c(C3CCCCC3)c(-c3ccsc3)n(CC(=O)N3CCC(N4CCCC4)CC3)c2c1 | 30 nM | 1000 nM | > 250000 nM | –
8 | CN(C)C(=O)Cn1c(-c2ccoc2)c(C2CCCCC2)c2ccc(C(=O)O)cc21 | 20 nM | 800 nM | > 250000 nM | logD [3]: 1.45; solubility thermodynamic at 24 h [4]: 240 µg/mL (≈ 608 µM); Papp A→B [5]: 12.8 ×10⁻⁶ cm/s; IC50 (Cytochrome P450 3A4): >= 26 uM; half-life at 2 µM [6]: 4.17 h
9 | CN(C)C(=O)Cn1c(-c2cccs2)c(C2CCCCC2)c2ccc(C(=O)O)cc21 | 20 nM | 600 nM | > 250000 nM | –
10 | CN(C)C(=O)Cn1c(-c2cc3ccccc3s2)c(C2CCCCC2)c2ccc(C(=O)O)cc21 | 210 nM | 2500 nM | > 250000 nM | –
11 | CN1CCN(C(=O)Cn2c(-c3ccoc3)c(C3CCCCC3)c3ccc(C(=O)O)cc32)CC1 | 40 nM | 450 nM | > 250000 nM | solubility thermodynamic at 24 h [4]: 7 µg/mL (≈ 15.6 µM); Papp A→B [5]: 1.7 ×10⁻⁶ cm/s; half-life at 2 µM [6]: 1.17 h
12 | CC(C)N1CCN(C(=O)Cn2c(-c3ccoc3)c(C3CCCCC3)c3ccc(C(=O)O)cc32)CC1 | 40 nM | 830 nM | > 250000 nM | solubility thermodynamic at 24 h [4]: 18 µg/mL (≈ 37.7 µM); Papp A→B [5]: 7 ×10⁻⁶ cm/s; IC50 (Cytochrome P450 3A4; read-out: IC50): ≥ 8000 nM; half-life at 2 µM [6]: > 5 h
13 | O=C(O)c1ccc2c(C3CCCCC3)c(-c3ccoc3)n(CC(=O)N3CCC(N4CCCCC4)CC3)c2c1 | 30 nM | 780 nM | > 250000 nM | –
14 | O=C(O)c1ccc2c(C3CCCCC3)c(-c3ccccc3)n(CC(=O)N3CCC(N4CCCC4)CC3)c2c1 | 40 nM | 380 nM | > 250000 nM | solubility thermodynamic at 24 h [4]: 47 µg/mL (≈ 91.5 µM); Papp A→B [5]: < 0.1 ×10⁻⁶ cm/s; half-life at 2 µM [6]: 1.85 h
15 | O=C(O)c1ccc2c(C3CCCCC3)c(-c3ccsc3)n(CC(=O)N3CCOCC3)c2c1 | 40 nM | 330 nM | > 250000 nM | –
16 | CC(C)N(C)C(=O)Cn1c(-c2ccoc2)c(C2CCCCC2)c2ccc(C(=O)O)cc21 | 30 nM | 800 nM | > 250000 nM | –
17 | O=C(O)c1ccc2c(C3CCCCC3)c(-c3ccoc3)n(CC(=O)N3CCN(CCO)CC3)c2c1 | 20 nM | 1300 nM | > 250000 nM | –
18 | O=C(O)c1ccc2c(C3CCCCC3)c(-c3ccoc3)n(CC(=O)N3CCOCC3)c2c1 | 30 nM | 600 nM | > 250000 nM | solubility thermodynamic at 24 h [4]: 105 µg/mL (≈ 241 µM); Papp A→B [5]: 5.2 ×10⁻⁶ cm/s; IC50 (Cytochrome P450 2C9): ≥ 24000 nM; half-life at 2 µM [6]: > 5 h; half-life at 2 µM [7]: 4.8 h
19 | CN1CCC(N(C)C(=O)Cn2c(-c3ccoc3)c(C3CCCCC3)c3ccc(C(=O)O)cc32)CC1 | 20 nM | 130 nM | > 250000 nM | solubility thermodynamic at 24 h [4]: 290 µg/mL (≈ 607 µM); Papp A→B [5]: 0.2 ×10⁻⁶ cm/s; half-life at 2 µM [6]: > 5 h
20 | O=C(O)c1ccc2c(C3CCCCC3)c(-c3cccs3)n(CC(=O)N3CCOCC3)c2c1 | 30 nM | 600 nM | > 250000 nM | –
21 | O=C(O)c1ccc2c(C3CCCCC3)c(-c3ccoc3)n(CC(=O)N3CCC(CCO)CC3)c2c1 | 70 nM | 1300 nM | > 250000 nM | –

Row | Compound | IC50 [1] | EC50 (Hepatitis C virus) | IC50 [2] | other results
22 | O=C(O)c1ccc2c(C3CCCCC3)c(-c3cccs3)n(CC(=O)N3CCC(N4CCCC4)CC3)c2c1 | 20 nM | 460 nM | > 250000 nM | solubility thermodynamic at 24 h [4]: 60 µg/mL (≈ 115 µM); Papp A→B [5]: 0.2 ×10⁻⁶ cm/s; IC50 (Cytochrome P450 2C19): ≥ 11000 nM; half-life at 2 µM [6]: > 5 h
23 | COCCN(C)C(=O)Cn1c(-c2ccoc2)c(C2CCCCC2)c2ccc(C(=O)O)cc21 | 50 nM | 1300 nM | > 250000 nM | –
24 | CN1CCCN(C(=O)Cn2c(-c3ccoc3)c(C3CCCCC3)c3ccc(C(=O)O)cc32)CC1 | 20 nM | 330 nM | > 250000 nM | –
25 | O=C(O)c1ccc2c(C3CCCCC3)c(-c3ccoc3)n(CC(=O)N3CCC(N4CCCC4)CC3)c2c1 | 20 nM | 380 nM | > 250000 nM | solubility thermodynamic at 24 h [4]: 79 µg/mL (≈ 157 µM); Papp A→B [5]: 1.4 ×10⁻⁶ cm/s; half-life at 2 µM [6]: > 5 h
26 | CN(C)C(=O)Cn1c(-c2ccco2)c(C2CCCCC2)c2ccc(C(=O)O)cc21 | 40 nM | 1500 nM | > 250000 nM | –
27 | O=C(O)c1ccc2c(C3CCCCC3)c(-c3ccco3)n(CC(=O)N3CCC(N4CCCC4)CC3)c2c1 | 30 nM | 1200 nM | > 250000 nM | –
28 | CNC(=O)Cn1c(-c2ccoc2)c(C2CCCCC2)c2ccc(C(=O)O)cc21 | 50 nM | 2000 nM | > 250000 nM | –
29 | O=C(O)c1ccc2c(C3CCCCC3)c(-c3cnccn3)n(CC(=O)N3CCC(N4CCCC4)CC3)c2c1 | 60 nM | 10000 nM | > 250000 nM | –
30 | CCCN(C)C(=O)Cn1c(-c2ccoc2)c(C2CCCCC2)c2ccc(C(=O)O)cc21 | 50 nM | 1700 nM | > 250000 nM | –
31 | CN(C)CCCN(C)C(=O)Cn1c(-c2ccoc2)c(C2CCCCC2)c2ccc(C(=O)O)cc21 | 20 nM | 580 nM | > 250000 nM | –
32 | CC(C)N(C(=O)Cn1c(-c2ccoc2)c(C2CCCCC2)c2ccc(C(=O)O)cc21)C(C)C | 70 nM | 2300 nM | > 250000 nM | –
33 | CCN1CCN(C(=O)Cn2c(-c3ccoc3)c(C3CCCCC3)c3ccc(C(=O)O)cc32)CC1 | 30 nM | 410 nM | > 250000 nM | solubility thermodynamic at 24 h [4]: 12 µg/mL (≈ 25.9 µM); Papp A→B [5]: 6.5 ×10⁻⁶ cm/s; IC50 (Cytochrome P450 3A4; read-out: IC50): ≥ 16000 nM; half-life at 2 µM [6]: > 5 h
34 | CN(C)C(=O)Cn1c(-c2ccsc2)c(C2CCCCC2)c2ccc(C(=O)O)cc21 | 40 nM | 640 nM | > 250000 nM | –
35 | O=C(O)c1ccc2c(C3CCCCC3)c(-c3ccco3)n(CC(=O)N3CCOCC3)c2c1 | 40 nM | 1000 nM | > 250000 nM | –
36 | Cn1c(-c2ccoc2)c(C2CCCCC2)c2ccc(C(=O)O)cc21 | 16 nM | 4200 nM | – | logD [3]: 3.26
37 | CCN(CC)CCN(C)C(=O)Cn1c(-c2ccoc2)c(C2CCCCC2)c2ccc(C(=O)O)cc21 | 30 nM | 460 nM | > 250000 nM | –
38 | O=C(O)c1ccc2c(C3CCCCC3)c(-c3cc4ccccc4s3)n(CC(=O)N3CCC(N4CCCC4)CC3)c2c1 | 160 nM | 1000 nM | > 250000 nM | –
39 | CN(CCO)C(=O)Cn1c(-c2ccoc2)c(C2CCCCC2)c2ccc(C(=O)O)cc21 | 20 nM | 1500 nM | > 250000 nM | solubility thermodynamic at 24 h [4]: 1300 µg/mL (≈ 3060 µM); permeability (Caco-2): BLD; half-life at 2 µM [6]: 4.58 h
40 | O=C(O)c1ccc2c(C3CCCCC3)c(-c3ccccc3)n(CC(=O)N3CCOCC3)c2c1 | 70 nM | 700 nM | > 250000 nM | –
41 | CN(C)C(=O)Cn1c(-c2ccccc2)c(C2CCCCC2)c2ccc(C(=O)O)cc21 | 40 nM | 1400 nM | > 250000 nM | –
